Experimental data as given in ChEMBL document CHEMBL2331178, “Novel pyridinone derivatives as non-nucleoside reverse transcriptase inhibitors (NNRTIs) with high potency against NNRTI-resistant HIV-1 strains” (J Med Chem, 2013).

How the values were obtained:
[1] = biological target: Human immunodeficiency virus type 1 reverse transcriptase (Human immunodeficiency virus 1, UniProt Q72547); assay: Inhibition of HIV1 reverse transcriptase after 1 hr by colorimetric assay
How it was run: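 Purified recombinant wild-type RT with poly(rA)/oligo(dT)16 template-primer and serial inhibitor concentrations. Incubated 1 h at 37 °C. Incorporated biotin detected with streptavidin-alkaline phosphatase and PNPP (30 min, 37 °C), read colorimetrically.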

[2] = Cytotoxicity against human TZM-bl cells; type: cell-based
[3] = test system: Human immunodeficiency virus 1; assay: Antiviral activity against NNRTI-resistant Human immunodeficiency virus 1 harboring reverse transcriptase K103N mutation infected in human TZM-bl cells assessed decrease in p24 level after 7 days by ELISA; type: functional, organism-based; settings: Human immunodeficiency virus 1, TZM-bl, 168 h
[4] = test system: Human immunodeficiency virus 1; assay: Antiviral activity against NNRTI-resistant Human immunodeficiency virus 1 harboring reverse transcriptase Y181C mutation infected in human TZM-bl cells assessed decrease in p24 level after 7 days by ELISA; type: functional, organism-based; settings: Human immunodeficiency virus 1, TZM-bl, 168 h
[5] = test system: Human immunodeficiency virus 1; assay: Antiviral activity against NNRTI-resistant Human immunodeficiency virus 1 harboring reverse transcriptase K103N mutation infected in human MT4 cells assessed decrease in p24 level after 7 days by ELISA; type: functional, organism-based; settings: Human immunodeficiency virus 1, MT4, 168 h
How it was run: (§1)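 MT4 cells (4×10^4/well) were infected with 200 TCID50 HIV-1 and held 2 h at 37 °C, then serially diluted compound was added. […] The K103N and Y181C viruses came from transfecting RT-mutant plasmids into 293T/17 cells.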

[6] = test system: Human immunodeficiency virus 1; assay: Antiviral activity against NNRTI-resistant Human immunodeficiency virus 1 harboring reverse transcriptase Y181C mutation infected in human MT4 cells assessed decrease in p24 level after 7 days by ELISA; type: functional, organism-based; settings: Human immunodeficiency virus 1, MT4, 168 h; how it was run: as §1
[7] = test system: Human immunodeficiency virus 1; assay: Antiviral activity against NNRTI-resistant Human immunodeficiency virus 1 A17 double mutant infected in human TZM-bl cells assessed decrease in p24 level after 7 days by ELISA; type: functional, organism-based; settings: Human immunodeficiency virus 1, A17, TZM-bl, 168 h
[8] = test system: Human immunodeficiency virus 1; assay: Antiviral activity against Human immunodeficiency virus 1 SF33 infected in human TZM-bl cells assessed decrease in p24 level after 7 days by ELISA; type: functional, organism-based; settings: Human immunodeficiency virus 1, SF33, TZM-bl, 168 h
[9] = test system: Human immunodeficiency virus 1; assay: Antiviral activity against NNRTI-resistant Human immunodeficiency virus 1 A17 double mutant infected in human MT4 cells assessed decrease in p24 level after 7 days by ELISA; type: functional, organism-based; settings: Human immunodeficiency virus 1, A17, MT4, 168 h; how it was run: as §1
[10] = Selectivity index, ratio of CC50 for human MT4 cells to EC50 for Human immunodeficiency virus 1 A17 infected in human MT4 cells; type: toxicity, cell-based; settings: read-out: Ratio CC50/EC50
[11] = Selectivity index, ratio of CC50 for human TZM-bl cells to EC50 for Human immunodeficiency virus 1 SF33 infected in human TZM-bl cells; type: toxicity, cell-based; settings: read-out: Ratio CC50/EC50
[12] = Selectivity index, ratio of CC50 for human MT4 cells to EC50 for Human immunodeficiency virus 1 SF33 infected in human MT4 cells; type: toxicity, cell-based; settings: read-out: Ratio CC50/EC50
[13] = Selectivity index, ratio of CC50 for human TZM-bl cells to EC50 for Human immunodeficiency virus 1 A17 infected in human TZM-bl cells; type: toxicity, cell-based; settings: read-out: Ratio CC50/EC50
[14] = test system: Human immunodeficiency virus 1; assay: Antiviral activity against Human immunodeficiency virus 1 SF33 infected in human MT4 cells assessed decrease in p24 level after 7 days by ELISA; type: functional, organism-based; settings: Human immunodeficiency virus 1, SF33, MT4, 168 h
How it was run: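 MT4 cells (4×10^4/well) infected with 200 TCID50 of HIV-1 for 2 h at 37 °C, then serial dilutions of compound added. After 7 days at 37 °C, p24 measured in a commercial ELISA.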

[15] = Cytotoxicity against human MT4 cells after 3 days by XTT assay; type: cell-based
How it was run: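 Graded compound concentrations added to MT4 cells (5×10^4/well) for 3 days at 37 °C. CCK-8 reagent then added for 4 h at 37 °C to develop the XTT formazan product, and absorbance read at 450 nm. CC50 derived from percent cytotoxicity.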

Row | Compound | IC50 [1] [µM] | CC50 [2] [µM] | EC50 [7] [µM] | EC50 [8] [µM] | EC50 [9] [µM] | selectivity ratio [10] | selectivity ratio [11] | selectivity ratio [12] | selectivity ratio [13] | EC50 [14] [µM] | CC50 at 72 h [15] [µM] | further results
1 | CC1CCCCC1Oc1cc(Cc2ccccc2)[nH]c(=O)c1Br (mixture of isomers) | 1.21 |  |  |  |  |  |  |  |  |  |  | 
2 | Cc1ccnc2c1NC(=O)c1cccnc1N2C1CC1 [NEVIRAPINE] |  | 204 | > 10 | 0.19 | > 10 |  |  |  |  |  |  | EC50 [3]: > 10 µM; EC50 [4]: > 10 µM; EC50 [5]: > 10 µM; EC50 [6]: > 10 µM
3 | CC(C)c1c(OC2CCCCC2C)cc(CCc2ccccc2)[nH]c1=O (mixture of isomers) | 0.01 | 114 | 0.6 | 0.036 | 2.75 | 73 | 3180 | 28800 | 191 | 0.007 | 201 | 
4 | CCOC(=O)c1c(OC2C(C)CCCC2C)cc(Cc2ccccc2)[nH]c1=O (mixture of isomers) | 37.1 |  |  |  |  |  |  |  |  |  |  | 
5 | CC1CCCCC1Oc1cc(Cc2ccccc2)[nH]c(=O)c1I (mixture of isomers) | 0.59 |  |  |  |  |  |  |  |  |  |  | 
6 | CC1CCCCC1Oc1cc(Cc2ccccc2)[nH]c(=O)c1 (mixture of isomers) | 59.3 |  |  |  |  |  |  |  |  |  |  | 
7 | CCOC(=O)c1c(OC2CC(C)CC(C)C2)cc(Cc2ccccc2)[nH]c1=O (mixture of isomers) | 73.5 |  |  |  |  |  |  |  |  |  |  | 
8 | CC(C)c1c(OC2CCCCC2C)cc(Cc2ccccc2)[nH]c1=O (mixture of isomers) | 0.41 |  |  |  |  |  |  |  |  |  |  | 
9 | CC1CCCCC1Oc1cc(CCc2ccccc2)[nH]c(=O)c1Br (mixture of isomers) | 0.65 | 83.1 | > 10 | 0.092 | 4.32 | 23 |  | 33400 | < 8 | 0.003 | 100 | 
10 | CC(C)c1c(O[C@H]2CCCC[C@H]2C)cc(CCc2ccccc2)[nH]c1=O (racemic) | 1.31 | 189 | > 10 | 0.136 | > 10 | < 8 | 1390 | 1290 | < 18 | 0.068 | 87.9 | 
11 | CC(C)c1c(Cc2ccccc2)n(COCc2ccccc2)c(=O)[nH]c1=O | 0.088 | 65.8 | > 10 | 0.022 | > 10 | < 8 | 2990 |  | < 6 |  |  | EC50 [3]: > 10 µM; EC50 [4]: > 10 µM; EC50 [5]: 2.4 µM; EC50 [6]: > 10 µM
12 | CC(C)c1c(OC2CCCCC2C)cc(Cc2ccc(F)cc2)[nH]c1=O (mixture of isomers) | 0.13 | 74.5 | > 10 | 0.026 | > 10 | < 6 | 2860 | 2810 | < 7 | 0.023 | 64.6 | 
13 | CCOC(=O)c1c(OC2CCCC2)cc(Cc2ccccc2)[nH]c1=O | > 100 |  |  |  |  |  |  |  |  |  |  | 
14 | Cc1ccc(Cc2cc(OC3CCCCC3C)c(C(C)C)c(=O)[nH]2)cc1 (mixture of isomers) | 0.059 | 99 | > 10 | 0.057 | > 10 | < 11 | 1740 | 18700 | < 9 | 0.006 | 112 | 
15 | CCOC(=O)c1c(OC2CCCCC2C)cc(Cc2ccccc2)[nH]c1=O (mixture of isomers) | 5.29 |  |  |  |  |  |  |  |  |  |  | 
16 | CCOC(=O)c1c(OC2CC(C)CC(C)(C)C2)cc(Cc2ccccc2)[nH]c1=O (mixture of isomers) | > 100 |  |  |  |  |  |  |  |  |  |  | 
17 | CCOC(=O)c1c(OC2CCCCC2C)cc(CCc2ccccc2)[nH]c1=O (mixture of isomers) | > 100 |  |  |  |  |  |  |  |  |  |  | 
18 | CC1CCCCC1Oc1cc(CCc2ccccc2)[nH]c(=O)c1I (mixture of isomers) | 0.15 | > 300 | 0.978 | 0.053 | 0.281 | > 1070 | > 5660 | > 17600 | 307 | 0.017 | > 300 | EC50 [3]: 0.1 µM; EC50 [4]: 0.296 µM; EC50 [5]: 0.017 µM; EC50 [6]: 0.17 µM
19 | CCOC(=O)c1c(OC2CCCCC2Cl)cc(Cc2ccccc2)[nH]c1=O (mixture of isomers) | > 100 |  |  |  |  |  |  |  |  |  |  | 
20 | CCOC(=O)c1c(OC2CCC(C)CC2)cc(Cc2ccccc2)[nH]c1=O (mixture of isomers) | 32.9 |  |  |  |  |  |  |  |  |  |  | 
21 | CCOC(=O)c1c(OC2CCCCC2)cc(Cc2ccccc2)[nH]c1=O | 81 |  |  |  |  |  |  |  |  |  |  | 
22 | CCOC(=O)c1c(OC2CCCC(C)C2)cc(Cc2ccccc2)[nH]c1=O (mixture of isomers) | 19.8 |  |  |  |  |  |  |  |  |  |  | 
23 | CCOC(=O)c1c(OC2CCCCCC2)cc(Cc2ccccc2)[nH]c1=O | > 100 |  |  |  |  |  |  |  |  |  |  | 
24 | CC(C)c1c(OC2CCCCC2C)cc(Cc2ccc(Cl)cc2)[nH]c1=O (mixture of isomers) | 0.16 | 109 | > 10 | 0.023 | 10.4 | 8 | 4720 | 8400 | < 10 | 0.01 | 84 | 
25 | COc1ccc(Cc2cc(OC3CCCCC3C)c(C(C)C)c(=O)[nH]2)cc1 (mixture of isomers) | 0.033 | 132 | > 10 | 0.005 | 0.479 | 155 | 26500 | 12400 | < 13 | 0.006 | 74.5 | 
